Measured values of several laboratories.
Cell line: SK-OV-3

| SMILES | observed | technique | concentration | time | quantity | result |
| --- | --- | --- | --- | --- | --- | --- |
| CC(=O)OC[C@H]1O[C@@H]([S-])[C@H](OC(C)=O)[C@@H](OC(C)=O)[C@@H]1OC(C)=O.CCP(CC)CC.[Au+] | cell growth or viability | resazurin |  |  | IC50 | 2.67 µM |
| C#C[C@@]1(O)[C@@H](CO)O[C@@H](n2cc(Cl)c3c(N)ncnc32)[C@@H]1O | cell growth or viability | SRB |  |  | GI50 | 0.119 µM |
| C[C@]12CC[C@@H]3c4ccc(O)cc4CC[C@H]3[C@@H]1CC[C@@H]2O | cell growth or viability | ATP luminescence |  | 72 h | EC90 | 56.8 µM |
| COc1cccc(Oc2ccccc2NC(=O)CNC(=O)c2cccc3ccccc23)c1 | cell growth or viability | SRB |  | 48 h | GI50 | 0.49 µM |
| NC(=O)c1cccc2cn(-c3ccc([C@@H]4CCCNC4)cc3)nc12 | colony formation |  |  |  | IC50 | 5.34 µM |
| COc1cc(Nc2nccc(-c3cnn4nc(OC)ccc34)n2)cc(C(F)(F)F)c1 | cell growth or viability | ATP luminescence |  |  | IC50 | 0.16 µM |
| COc1ccc(-c2ccc(-c3ccc(C(=N)N)nc3)s2)cc1Cl | cell growth or viability | SRB |  |  | GI50 | 1.75 µM |
| COc1ccc(C(=O)/C=C/c2ccc(Cl)c(Cl)c2)cc1S(N)(=O)=O | cell growth or viability | SRB |  | 48 h | GI50 | 5.5 µM |
| OCc1ccc2c(c1C#Cc1ccc(O)cc1)C(c1ccc(O)cc1)(c1ccc(O)cc1)c1cc(O)ccc1-2 | cell growth or viability | MTT |  | 48 h | IC50 | > 50 µM |
| COc1ccc(C(=O)/C=C/c2cccc(Cl)c2)cc1S(N)(=O)=O | cell growth or viability | SRB |  | 48 h | GI50 | 6.2 µM |
| S=C([S][Au-][P+](CCCCCC[P+]([Au-][S]C(=S)n1cccn1)(c1ccccc1)c1ccccc1)(c1ccccc1)c1ccccc1)n1cccn1 | cell growth or viability |  |  |  | GI50 | 2.06 µM |
| COc1ccc(C(=O)/C=C/c2ccc3ccccc3c2)cc1S(N)(=O)=O | cell growth or viability | SRB |  | 48 h | GI50 | 4.9 µM |
| COc1cccc2c1C(=O)c1c(O)c3c(c(O)c1C2=O)C[C@@](O)(C(=O)CO)C[C@@H]3O[C@H]1C[C@H](N)[C@H](O)[C@H](C)O1 | cell growth or viability | SRB |  |  | IC50 | 25.8 µM |
| COc1ccc(C(=O)/C=C/c2cccc(Br)c2)cc1S(N)(=O)=O | cell growth or viability | SRB |  | 48 h | GI50 | 4.1 µM |
| COc1cc(CNC(=O)CCCC/C=C/C(C)C)ccc1OCc1cn(-c2ccc(C#N)cc2)nn1 | cell growth or viability | SRB |  |  | IC50 | 32.5 µM |
| COc1ccc(C(=O)/C=C/c2ccccc2Br)cc1S(N)(=O)=O | cell growth or viability | SRB | 10 µM |  | inhibition | 30% |
| Cc1ccc(-c2ccc(O)cc2)c(C(=C2C=CC(=O)C=C2)c2ccc(O)cc2)c1C#Cc1ccc(O)cc1 | cell growth or viability | MTT |  | 48 h | IC50 | 18.6 µM |
| COc1ccc(C(=O)/C=C/c2cccnc2)cc1S(N)(=O)=O | cell growth or viability | SRB |  | 48 h | GI50 | 16.6 µM |
| O=C1Nc2ccccc2C1=NNc1nnc2n1N=C(c1ccccc1)CS2 | cell growth or viability | SRB | 10 µM |  | inhibition | 11% |
